In ChEMBL document CHEMBL4229360, “Antimalarial agents against both sexual and asexual parasites stages: structure-activity relationships and biological studies of the Malaria Box compound 1-[5-(4-bromo-2-chlorophenyl)furan-2-yl]-N-[(piperidin-4-yl)methyl]methanamine (MMV019918) and analogues” (Eur J Med Chem, 2018):

Legend:
Plasmodium falciparum [1] = assay: Antiplasmodial activity against chloroquine-resistant Plasmodium falciparum W2 after 72 hrs by lactate dehydrogenase assay; type: functional, organism-based; conditions: W2, 72 h
Method in brief: (§1)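 Asynchronous blood-stage cultures at 1–1.5% parasitemia and 1% final hematocrit in human A+ RBCs, RPMI 1640 with 1% AlbuMax, hypoxanthine, HEPES and glutamine. Serial dilutions from DMSO stocks, final DMSO <1%. Incubated 72 h at 37 °C under 1% O₂/5% CO₂. IC50 is the mean of ≥3 experiments in duplicate.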

Plasmodium falciparum [2] = assay: Antiplasmodial activity against asexual blood stage Plasmodium falciparum NF54 after 72 hrs by SYBR green-based fluorometric analysis; type: functional, organism-based; conditions: NF54, 72 h
Method in brief: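 Asexual NF54 seeded at 0.83% parasitaemia, 1.5% haematocrit, in RPMI1640 with 10% human serum. Serial dilutions, final DMSO 0.1%. Incubated 72 h at 37 °C under 3% O2, 4% CO2, then read by SYBR Green fluorescence.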

Plasmodium falciparum [3] = assay: Antiplasmodial activity against chloroquine-sensitive Plasmodium falciparum D10 after 72 hrs by lactate dehydrogenase assay; type: functional, organism-based; conditions: D10, 72 h; method in brief: as §1
Plasmodium falciparum [4] = assay: Gametocytocidal activity against Plasmodium falciparum NF54 HGL gametocytes assessed as inhibition of parasite viability after 72 hrs by ONE-Glo reagent based luminescence assay; type: functional, organism-based
Method in brief: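 NF54 gametocytes raised in 5% haematocrit RPMI1640/10% human serum, with 50 mM NAG on days 4–9. Mainly stage IV gametocytes isolated on day 11 by Percoll gradient and seeded at 5000 cells/well, final DMSO 0.1%. Incubated 72 h at 37 °C, 3% O2, 4% CO2; viability by ONE-Glo luminescence.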

Plasmodium falciparum [5] = assay: Gametocytocidal activity against Plasmodium falciparum 3D7 elo1-pfs16-CBG99 late-stage (4 to 5) gametocytes assessed as inhibition of parasite viability after 72 hrs by luciferase reporter assay; type: functional, organism-based; conditions: 3D7 elo1-pfs16-CBG99, 72 h
Method in brief: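 Transgenic 3D7elo1-pfs16-CBG99 gametocytes express CBG99 luciferase from the pfs16 promoter. Stage IV–V gametocytes (Giemsa-checked) were exposed at day 8–10 after NAG addition to serial dilutions in complete medium for 72 h. Samples at 2% haematocrit were then mixed 1:1 with D-luciferin (1 mM, pH 5.5 citrate) for 10 min and luminescence was read. IC50 came from non-linear regression, mean of ≥3 experiments in duplicate.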

[6] = Cytotoxicity against mouse NIH/3T3 cells after 24 hrs by neutral red uptake assay; type: cell-based, NIH3T3; conditions: read-out: TC50
Method in brief: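 NIH3T3 cells exposed for 24 h; viability by neutral red uptake. Mean of three experiments, six replicates each.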

[7] = Cardiotoxicity in Langendorff perfused Wistar rat heart assessed as frequency of heart rate at 3 uM by electrocardiography (reference value: 247.05 to 275.90 bpm); type: toxicity, tissue-based
[8] = Cardiotoxicity in Langendorff perfused Wistar rat heart assessed as PQ interval time at 1 uM by electrocardiography (reference value: 41.13 to 42.63 milliseconds); type: toxicity, tissue-based
[9] = Cardiotoxicity in Langendorff perfused Wistar rat heart assessed as QRS interval time at 0.1 uM by electrocardiography (reference value: 13.31 to 14.35 milliseconds); type: toxicity, tissue-based
[10] = Cardiotoxicity in Langendorff perfused Wistar rat heart assessed as reduction of left ventricular pressure; type: toxicity, tissue-based
CaV1.2 channel = CaV1.2 channel (Rattus norvegicus, UniProt P22002); assay: Inhibition of CaV1.2 channel in rat tail artery myocytes assessed as reduction in Ba2+ current at 10 uM at -50 mV holding potential by whole-cell patch-clamp assay; type: cell-based
Method in brief: (§2)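 Freshly isolated rat tail artery smooth muscle cells (collagenase digestion), whole-cell patch clamp at 20–22 °C. External solution: 5 mM Ba2+, 30 mM TEA; Cs+-based internal solution, pH 7.4. Currents from 250-ms pulses to 0 mV from Vh −50 mV at 0.067 Hz, after 7–10 min stabilisation. Leak corrected with 10 μM nifedipine. Peak current as % of control; n = 3–6 cells from ≥3 animals.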

Plasmodium falciparum [11] = assay: Antiplasmodial activity against gametocytes of Plasmodium falciparum NF54 infected in Anopheles stephensi mosquitoes after 24 hrs by standard membrane feeding assay; type: functional, organism-based; conditions: NF54, 24 h
Plasmodium falciparum [12] = assay: Antiplasmodial activity against Plasmodium falciparum sexual stage forms; type: functional, organism-based
Plasmodium falciparum [13] = assay: Gametocytocidal activity against Plasmodium falciparum late stage gametocytes; type: functional, organism-based
[14] = Cardiotoxicity in Langendorff perfused Wistar rat heart assessed as QTc interval time at 0.1 uM by electrocardiography (reference value: 76.45 to 80.07 milliseconds); type: toxicity, tissue-based
[15] = Cardiotoxicity in Langendorff perfused Wistar rat heart assessed as cycle length interval time at 3 uM by electrocardiography (reference value: 217.15 to 242.23 milliseconds); type: toxicity, tissue-based
[16] = target: T1, Phosphoethanolamine N-methyltransferase (Plasmodium falciparum) (UniProt Q8IDQ9); assay: Inhibition of plasmodium falciparum phosphoethanolamine N-methyltransferase expressed in Escherichia coli assessed as remaining enzyme activity at 100 uM using phosphoethanolamine as substrate and [methyl-14C] SAM by radiochemical assay
T1 sequence (whole entry): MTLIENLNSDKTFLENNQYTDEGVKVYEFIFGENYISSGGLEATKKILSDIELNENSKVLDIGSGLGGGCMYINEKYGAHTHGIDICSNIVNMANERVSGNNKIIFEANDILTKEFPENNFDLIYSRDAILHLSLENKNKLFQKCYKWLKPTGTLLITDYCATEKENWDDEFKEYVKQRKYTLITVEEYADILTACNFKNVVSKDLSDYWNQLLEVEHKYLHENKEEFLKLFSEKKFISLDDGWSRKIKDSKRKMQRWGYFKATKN
Method in brief: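 Recombinant PfPMT purified from E. coli, 2 μg per 100 μL reaction. Buffer 0.1 M HEPES-KOH pH 8.0, 2 mM Na2EDTA, 10% glycerol, 5% DMSO, with 30 μM SAM (100 nCi [methyl-14C]SAM) and 55 μM phosphoethanolamine; radiochemical read-out.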

[17] = Cardiotoxicity in Langendorff perfused Wistar rat heart assessed as cycle length interval time at 1 uM by electrocardiography (reference value: 217.15 to 242.23 milliseconds); type: toxicity, tissue-based
[18] = Cardiotoxicity in Langendorff perfused Wistar rat heart assessed as QRS interval time at 1 uM by electrocardiography (reference value: 13.31 to 14.35 milliseconds); type: toxicity, tissue-based
[19] = Cardiotoxicity in Langendorff perfused Wistar rat heart assessed as PQ interval time at 3 uM by electrocardiography (reference value: 41.13 to 42.63 milliseconds); type: toxicity, tissue-based
Plasmodium falciparum [20] = assay: Antiplasmodial activity against Plasmodium falciparum asexual stage forms; type: functional, organism-based
[21] = Cardiotoxicity in Langendorff perfused Wistar rat heart assessed as cycle length interval time at 0.1 uM by electrocardiography (reference value: 217.15 to 242.23 milliseconds); type: toxicity, tissue-based
[22] = Cardiotoxicity in Langendorff perfused Wistar rat heart assessed as QTc interval time at 1 uM by electrocardiography (reference value: 76.45 to 80.07 milliseconds); type: toxicity, tissue-based
[23] = Cardiotoxicity in Langendorff perfused Wistar rat heart assessed as coronary perfusion pressure at 0.1 to 10 uM; type: toxicity, tissue-based
[24] = target: Voltage-dependent L-type calcium channel subunit alpha-1C (Rattus norvegicus, UniProt P22002); assay: Inhibition of CaV1.2 channel in rat tail artery myocytes assessed as reduction in Ba2+ current at -50 mV holding potential by whole-cell patch-clamp assay; type: cell-based; conditions: rat; method in brief: as §2
[25] = Cardiotoxicity in Langendorff perfused Wistar rat heart assessed as PQ interval time at 0.1 uM by electrocardiography (reference value: 41.13 to 42.63 milliseconds); type: toxicity, tissue-based
[26] = Cardiotoxicity in Langendorff perfused Wistar rat heart assessed as frequency of heart rate at 10 uM by electrocardiography (reference value: 247.05 to 275.90 bpm); type: toxicity, tissue-based
[27] = Cardiotoxicity in Langendorff perfused Wistar rat heart assessed as PQ interval time at 10 uM by electrocardiography (reference value: 41.13 to 42.63 milliseconds); type: toxicity, tissue-based
[28] = Cardiotoxicity in Langendorff perfused Wistar rat heart assessed as QTc interval time at 3 uM by electrocardiography (reference value: 76.45 to 80.07 milliseconds); type: toxicity, tissue-based
[29] = Cardiotoxicity in Langendorff perfused Wistar rat heart assessed as QRS interval time at 3 uM by electrocardiography (reference value: 13.31 to 14.35 milliseconds); type: toxicity, tissue-based
[30] = Cardiotoxicity in Langendorff perfused Wistar rat heart assessed as frequency of heart rate at 0.1 uM by electrocardiography (reference value: 247.05 to 275.90 bpm); type: toxicity, tissue-based
[31] = Cardiotoxicity in Langendorff perfused Wistar rat heart assessed as QRS interval time at 10 uM by electrocardiography (reference value: 13.31 to 14.35 milliseconds); type: toxicity, tissue-based
[32] = Cardiotoxicity in Langendorff perfused Wistar rat heart assessed as cycle length interval time at 10 uM by electrocardiography (reference value: 217.15 to 242.23 milliseconds); type: toxicity, tissue-based
hERG (KCNH2) = hERG (KCNH2) (Homo sapiens, UniProt Q12809); assay: Inhibition of human ERG at 50 uM
[33] = Cardiotoxicity in Langendorff perfused Wistar rat heart assessed as QTc interval time at 10 uM by electrocardiography (reference value: 76.45 to 80.07 milliseconds); type: toxicity, tissue-based
[34] = Cardiotoxicity in Langendorff perfused Wistar rat heart assessed as frequency of heart rate at 1 uM by electrocardiography (reference value: 247.05 to 275.90 bpm); type: toxicity, tissue-based

CaV1.2 channel, sequence (P22002 whole entry): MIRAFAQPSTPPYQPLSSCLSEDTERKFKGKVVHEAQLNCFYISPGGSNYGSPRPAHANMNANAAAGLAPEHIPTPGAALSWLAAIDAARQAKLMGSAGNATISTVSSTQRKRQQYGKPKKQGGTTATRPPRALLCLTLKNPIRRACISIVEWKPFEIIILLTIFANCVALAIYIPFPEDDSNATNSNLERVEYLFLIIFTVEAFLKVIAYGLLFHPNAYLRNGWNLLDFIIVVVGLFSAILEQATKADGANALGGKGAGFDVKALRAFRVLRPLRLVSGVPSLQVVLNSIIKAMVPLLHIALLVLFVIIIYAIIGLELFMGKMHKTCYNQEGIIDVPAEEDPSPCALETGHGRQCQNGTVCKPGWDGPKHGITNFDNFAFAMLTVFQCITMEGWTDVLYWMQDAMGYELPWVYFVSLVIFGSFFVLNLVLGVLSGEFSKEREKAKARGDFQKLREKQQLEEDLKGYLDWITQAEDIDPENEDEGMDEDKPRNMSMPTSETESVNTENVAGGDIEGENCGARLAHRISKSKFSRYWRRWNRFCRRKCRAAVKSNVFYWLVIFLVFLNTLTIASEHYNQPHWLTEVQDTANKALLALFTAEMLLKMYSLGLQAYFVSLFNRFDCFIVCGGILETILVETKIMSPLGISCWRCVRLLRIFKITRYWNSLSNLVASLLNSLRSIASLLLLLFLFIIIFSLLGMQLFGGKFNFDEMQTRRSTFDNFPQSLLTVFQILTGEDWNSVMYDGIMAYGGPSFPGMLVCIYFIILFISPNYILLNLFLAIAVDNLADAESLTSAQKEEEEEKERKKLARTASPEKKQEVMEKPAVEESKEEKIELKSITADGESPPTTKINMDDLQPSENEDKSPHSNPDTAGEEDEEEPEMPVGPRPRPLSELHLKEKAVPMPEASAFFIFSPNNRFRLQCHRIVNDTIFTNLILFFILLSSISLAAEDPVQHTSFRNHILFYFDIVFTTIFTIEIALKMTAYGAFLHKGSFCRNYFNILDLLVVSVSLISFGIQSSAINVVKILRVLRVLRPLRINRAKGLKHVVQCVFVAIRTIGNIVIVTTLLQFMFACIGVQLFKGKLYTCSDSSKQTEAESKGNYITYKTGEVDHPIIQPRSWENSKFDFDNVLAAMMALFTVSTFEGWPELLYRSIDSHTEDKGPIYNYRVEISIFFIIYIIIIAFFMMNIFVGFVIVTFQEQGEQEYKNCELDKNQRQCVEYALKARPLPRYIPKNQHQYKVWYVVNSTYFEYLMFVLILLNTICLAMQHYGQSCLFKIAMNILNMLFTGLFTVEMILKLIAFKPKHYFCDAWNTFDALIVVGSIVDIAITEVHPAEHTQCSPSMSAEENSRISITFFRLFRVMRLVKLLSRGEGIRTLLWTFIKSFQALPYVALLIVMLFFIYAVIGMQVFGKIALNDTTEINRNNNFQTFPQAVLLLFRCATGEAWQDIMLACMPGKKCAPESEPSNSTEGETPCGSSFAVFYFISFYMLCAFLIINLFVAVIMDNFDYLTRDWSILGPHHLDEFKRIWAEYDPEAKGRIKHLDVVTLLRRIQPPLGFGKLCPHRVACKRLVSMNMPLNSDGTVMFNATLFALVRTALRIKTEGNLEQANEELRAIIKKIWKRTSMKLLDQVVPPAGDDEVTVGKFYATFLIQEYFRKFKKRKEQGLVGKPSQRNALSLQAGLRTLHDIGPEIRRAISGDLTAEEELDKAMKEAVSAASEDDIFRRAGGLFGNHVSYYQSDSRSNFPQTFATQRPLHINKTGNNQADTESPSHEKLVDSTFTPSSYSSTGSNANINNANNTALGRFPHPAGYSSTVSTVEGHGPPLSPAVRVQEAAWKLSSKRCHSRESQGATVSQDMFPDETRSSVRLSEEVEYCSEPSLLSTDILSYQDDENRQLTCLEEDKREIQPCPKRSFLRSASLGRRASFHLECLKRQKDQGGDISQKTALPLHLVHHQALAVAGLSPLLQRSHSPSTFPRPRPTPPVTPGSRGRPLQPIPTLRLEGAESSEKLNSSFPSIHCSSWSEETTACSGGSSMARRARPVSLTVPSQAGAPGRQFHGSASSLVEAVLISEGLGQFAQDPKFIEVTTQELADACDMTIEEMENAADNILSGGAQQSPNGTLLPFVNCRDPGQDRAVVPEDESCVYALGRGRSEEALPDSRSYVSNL
Voltage-dependent L-type calcium channel subunit alpha-1C, sequence (P22002 whole entry, the tested form may be a part): as the sequence (P22002 whole entry) above
hERG (KCNH2), sequence (Q12809 whole entry, the tested form may be a part): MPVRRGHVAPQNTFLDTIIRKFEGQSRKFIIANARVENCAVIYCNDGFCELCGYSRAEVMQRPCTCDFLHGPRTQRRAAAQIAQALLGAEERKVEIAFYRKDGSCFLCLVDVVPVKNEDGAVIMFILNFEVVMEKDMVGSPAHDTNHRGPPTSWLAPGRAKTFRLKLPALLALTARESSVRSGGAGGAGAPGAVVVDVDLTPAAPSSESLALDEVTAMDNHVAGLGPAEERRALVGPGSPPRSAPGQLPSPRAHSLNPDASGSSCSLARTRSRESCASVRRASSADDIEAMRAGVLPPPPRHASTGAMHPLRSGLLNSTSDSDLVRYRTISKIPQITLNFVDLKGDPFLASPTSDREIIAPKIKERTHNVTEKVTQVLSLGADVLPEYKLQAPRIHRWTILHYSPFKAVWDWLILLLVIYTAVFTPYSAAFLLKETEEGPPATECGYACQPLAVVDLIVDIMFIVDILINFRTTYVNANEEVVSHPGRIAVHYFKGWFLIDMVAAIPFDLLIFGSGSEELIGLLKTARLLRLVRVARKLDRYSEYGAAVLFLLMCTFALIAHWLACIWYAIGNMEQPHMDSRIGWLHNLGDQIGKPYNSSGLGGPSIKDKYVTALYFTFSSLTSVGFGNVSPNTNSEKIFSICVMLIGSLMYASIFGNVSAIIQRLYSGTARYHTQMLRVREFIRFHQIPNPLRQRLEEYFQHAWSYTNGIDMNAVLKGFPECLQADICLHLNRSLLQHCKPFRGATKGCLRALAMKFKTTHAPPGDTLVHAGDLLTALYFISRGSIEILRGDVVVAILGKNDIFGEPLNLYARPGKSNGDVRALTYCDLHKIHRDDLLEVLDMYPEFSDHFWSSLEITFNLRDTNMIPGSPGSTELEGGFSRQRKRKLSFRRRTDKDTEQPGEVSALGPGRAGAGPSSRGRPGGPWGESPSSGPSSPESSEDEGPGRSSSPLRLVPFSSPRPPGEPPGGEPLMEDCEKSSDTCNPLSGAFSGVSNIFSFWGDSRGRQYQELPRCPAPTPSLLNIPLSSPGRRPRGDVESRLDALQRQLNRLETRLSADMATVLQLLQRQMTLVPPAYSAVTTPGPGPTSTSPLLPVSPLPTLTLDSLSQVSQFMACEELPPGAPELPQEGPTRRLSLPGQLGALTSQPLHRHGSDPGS

In the case of `Brc1ccc2cc(CNCC3CCNCC3)sc2c1`, the IC50 (Plasmodium falciparum [1]) is reported as 1500 nM, the IC50 (Plasmodium falciparum [2]) is reported as 730 nM and the IC50 (Plasmodium falciparum [3]) is reported as 1000 nM. It also gave an IC50 (Plasmodium falciparum [4]) of 53 nM and an IC50 (Plasmodium falciparum [5]) of 1400 nM.

With `Clc1ccc(-c2ccc(CNCC3CCNCC3)s2)c(Br)c1` the CC50 at 24 h [6] was under 5 µM, the IC50 (Plasmodium falciparum [1]) was 1400 nM and the IC50 (Plasmodium falciparum [2]) was 420 nM. The IC50 (Plasmodium falciparum [3]) was 530 nM, the IC50 (Plasmodium falciparum [4]) was 28 nM and the IC50 (Plasmodium falciparum [5]) was 830 nM.

Work on `C[N+](C)(C)CCCNCc1ccc(-c2ccc(Cl)cc2Br)o1` yielded an IC50 (Plasmodium falciparum [1]) of 5500 nM, an IC50 (Plasmodium falciparum [3]) of 2500 nM and an IC50 (Plasmodium falciparum [5]) of over 24000 nM.

In the case of `c1ccc(-c2ccc(CNCC3CCNCC3)o2)cc1`, the IC50 (Plasmodium falciparum [1]) is reported as 9100 nM, the IC50 (Plasmodium falciparum [3]) is reported as 3500 nM and the IC50 (Plasmodium falciparum [5]) is reported as 8600 nM.

In the case of `FC(F)(F)c1ccc(-c2ccc(CNCC3CCNCC3)o2)cc1`, the CC50 at 24 h [6] is reported as 50 µM, the IC50 (Plasmodium falciparum [1]) is reported as 1500 nM and the IC50 (Plasmodium falciparum [3]) is reported as 410 nM. It also gave an IC50 (Plasmodium falciparum [5]) of 1900 nM.

Molecule `Brc1ccc(-c2ccc(CNCC3CCNCC3)o2)cc1` has an IC50 (Plasmodium falciparum [1]) of 8000 nM, an IC50 (Plasmodium falciparum [3]) of 1100 nM and an IC50 (Plasmodium falciparum [5]) of 4400 nM.

`COc1ccccc1-c1ccc(CNCC2CCNCC2)o1` showed a CC50 at 24 h [6] of 53 µM, an IC50 (Plasmodium falciparum [1]) of over 15000 nM and an IC50 (Plasmodium falciparum [3]) of 10000 nM. The IC50 (Plasmodium falciparum [5]) was 11800 nM.

For `Clc1ccc(-c2nnc(CNCC3CCNCC3)o2)c(Br)c1`, the IC50 (Plasmodium falciparum [1]) was 7900 nM, the IC50 (Plasmodium falciparum [3]) was over 13000 nM and the IC50 (Plasmodium falciparum [5]) was over 26000 nM.

Work on `Clc1ccc(-c2ccc(CNCC3CCNCC3)o2)c(Br)c1` yielded a CC50 at 24 h [6] of under 5 µM, an IC50 (Plasmodium falciparum [1]) of 1870 nM and an IC50 (Plasmodium falciparum [3]) of 510 nM. For the same molecule, the IC50 (Plasmodium falciparum [5]) was 1100 nM.

For `Clc1cc(Br)ccc1-c1ccc(CNCC2CCNCC2)o1`, the Activity [7] was 257.71 bpm, the Time [8] was 42.5 ms and the IC50 (Plasmodium falciparum [1]) was 2300 nM. The Time [9] was 14.25 ms, the Activity [10] was “Dose-dependent effect” and the inhibition at 10 µM (CaV1.2 channel) was 57%. The EC50 (Plasmodium falciparum [11]) was 70 nM, the IC50 (Plasmodium falciparum [12]) was under 1000 nM and the IC50 (Plasmodium falciparum [13]) was under 1000 nM. It also gave a Time [14] of 81.51 ms, a Time [15] of 233.9 ms and an Activity [16] of 92%. For the same molecule, the Time [17] was 232.48 ms, the Time [18] was 15.8 ms and the Time [19] was 47.9 ms. The IC50 (Plasmodium falciparum [20]) was under 1000 nM, the Time [21] was 235.08 ms and the IC50 (Plasmodium falciparum [3]) was 770 nM. For the same molecule, the Time [22] was 80.93 ms, the Activity [23] was “Non-Toxic” and the “inhibition (INH)” value [24] was “Dose-dependent effect”. For the same molecule, the Time [25] was 42.29 ms, the IC50 (Plasmodium falciparum [5]) was 1200 nM and the Activity [26] was 222.74 bpm. The Time [27] was 67.5 ms, the Time [28] was 82.1 ms and the Time [29] was 17.46 ms. For the same molecule, the Activity [30] was 256.15 bpm, the Time [31] was 23.75 ms and the Time [32] was 272.57 ms. It also gave an inhibition at 50 µM (hERG (KCNH2)) of 83%, a Time [33] of 80.99 ms and an Activity [34] of 258.35 bpm.

Work on `CN(C)c1ccc2nc3ccc(N(C)C)cc3[s+]c2c1` [METHYLENE BLUE ANHYDROUS] yielded an IC50 (Plasmodium falciparum [5]) of 30 nM.
